Measurements reported in PubChem BioAssay.
Records with an inconclusive call do not appear.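 How the source made its calls, unless noted: active means viability increase at or above a cutoff of the median across tested compounds plus 3 SD (cut at about 8.5% in these data, passing the limit was not always enough); inconclusive means some gains above the cutoff, reason not given; inactive means the rest.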

Tests used:
[1] = OD615 S. cerevisiae growth inhibition, permissive medium, pilot counter-assay, permissive growth control for S. cerevisiae lifespan shortening project (AID 705;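 active means growth inhibition above 25% in both replicates, a cutoff set 3 SD above the mean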); details: OD615, 24 h, at 10 µM, stronger effect = higher value
How it was run: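 System: S. cerevisiae with engineered DeaD lifespan system / Measured by: absorbance (optical density) at 615 nm / Read-out: reduction in yeast growth (OD615) / Times: 4 h cell pre-growth, 24 h exposure at 30 °C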

[2] = Restrictive medium S. cerevisiae growth inhibition, OD615, pilot screen of yeast lifespan reduction project, restrictive growth control (AID 706;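 active means growth inhibition above a set limit, 3 SD over mean compound inhibition, in both replicates, cut at about 43% in these data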;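 further: modified DeaD lifespan yeast strain shifted to restrictive glucose medium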); details: OD615, 48 h, at 10 µM, stronger effect = higher value
How it was run: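 System: Engineered S. cerevisiae DeaD strain | Buffer or medium: Glucose-based CSMM-D restrictive medium | Schedule: 4 h pre-incubation, 48 h exposure at 30 °C | Technique: Optical density at 615 nm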

[3] = viability gain of MRP-1-high H69AR cells under doxorubicin, pilot screen, MRP-1 activator project, CellTiter-Glo, duplicate (AID 807); details: H69AR viability with doxorubicin, CellTiter-Glo luminescence; at 10 µM; stronger effect = higher value;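 further: compound pretreatment 18-22 h then 72 h combined with doxorubicin; 0% = doxorubicin alone and 100% = vehicle without doxorubicin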
[4] = growth suppression of beta-catenin knockout HCT116, pilot screen, human colon tumor cells (AID 823;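 active means cell viability at or below a set limit in both duplicate runs, the limit being the all-compound median minus 4 SD, cut at about 23% in these data, passing the limit was not always enough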;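 further: 0% = wells killed by 20 µM Hyamine and 100% = untreated DMSO cell wells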); details: CellTiter-Glo, 60 h, at 10 µM, stronger effect = lower value
[5] = growth suppression of PTEN-deleted HCT116, pilot screen, cell-based, HCT116 clonal line, CellTiter-Glo (AID 824;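 active means viability at or below 27.92% in each of two runs, the all-compound median minus 4 SD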;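 further: 0% = 20 µM Hyamine control and 100% = vehicle cell control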); details: 60 h, at 10 µM, stronger effect = lower value
[6] = inhibitors of the yeast RAM network, pilot screen, dse1pr::URA3 reporter, 5-FOA selection (AID 869;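 active means inhibition over a set limit, the all-compound mean plus 3 SD, in both replicate runs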;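 further: 0% = DMSO wells with no growth and 100% = 10 µM 1-NA-PP1 with full growth; RAM network block rescues cells from 5-FOA so hits raise OD615 growth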); details: S. cerevisiae dse1pr::URA3 5-FOA growth, OD615, 2 d; at 10 µM; stronger effect = higher value; strain carries analog-sensitive mutant Cbk1 kinase
[7] = RAM signaling pathway blockade in yeast – S. cerevisiae, Pdr1DBD-CYC8 efflux-inhibited sensitized strain, primary screen (AID 1298;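 active means RAM network inhibition above 8.4% in each of two replicates, 3 SD over the compound average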;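 further: 0% = DMSO untreated cells without growth and 100% = 10 µM 1-NA-PP1 full growth; higher means more yeast growth rescued from 5-FOA killing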); details: S. cerevisiae cbk1-as DSE1-URA3 strain, 5-FOA growth OD615, 2 d; at 50 µM; stronger effect = higher value

CCOC(=O)c1sc(NC(=O)c2ccco2)nc1-c1ccccc1
inactive: growth inhibition [1] -1.62% | growth inhibition [2] -1.76% | viability increase [3] -2.38% | viability [4] 105% | viability [5] 95.5% | inhibition [6] 4.44% | RAM network inhibition [7] 4.08%

CCn1cc(C2=NC(C(C)C)CO2)c2ccccc21 (configuration not stated)
inactive: growth inhibition [1] -12% | growth inhibition [2] -6.49% | viability increase [3] -2.74% | viability [4] 99.2% | viability [5] 95.9% | inhibition [6] 1.54% | RAM network inhibition [7] 2.06%

COC(=O)CN1C(=O)COc2ccc(Cl)cc21
inactive: growth inhibition [1] 4.22% | growth inhibition [2] -4.81% | viability increase [3] -0.89% | viability [4] 104% | viability [5] 94% | inhibition [6] 0.605% | RAM network inhibition [7] 2.29%

COc1ccc(OC)c(N(CC(=O)O)S(=O)(=O)c2ccc(OC)c(OC)c2)c1
inactive: growth inhibition [1] -2.7% | growth inhibition [2] -11.1% | viability increase [3] -0.41% | viability [4] 98.9% | viability [5] 94% | inhibition [6] 2.03% | RAM network inhibition [7] 4.23%

COc1ccc(S(=O)(=O)Cc2ccc(C(=O)N3CCN(c4cc(Cl)ccc4C)CC3)o2)cc1
inactive: growth inhibition [1] -4.16% | growth inhibition [2] -10.7% | viability increase [3] -2.31% | viability [4] 76.8% | viability [5] 67% | inhibition [6] 2.08% | RAM network inhibition [7] 3.33%

CC(C)(C)OC(=O)N1CCC(C(N)=O)CC1
inactive: growth inhibition [1] -1.93% | growth inhibition [2] 0.2% | viability increase [3] -0.33% | viability [4] 103% | viability [5] 104% | inhibition [6] 0.535% | RAM network inhibition [7] 0.06%

COc1ccc(C2c3sc(=O)[nH]c3SC3C(=O)N(c4ccccc4)C(=O)C32)cc1 (configuration not stated)
inactive: growth inhibition [1] -6.11% | growth inhibition [2] 12.6% | viability increase [3] 0.68% | viability [4] 99.9% | viability [5] 99.3% | inhibition [6] 2.98% | RAM network inhibition [7] 5.53%

Cc1ccccc1CN1CCNC(=O)C1CC(=O)O (configuration not stated)
inactive: growth inhibition [1] -13.2% | growth inhibition [2] -14.1% | viability increase [3] -3.29% | viability [4] 105% | viability [5] 96.2% | inhibition [6] 2.04% | RAM network inhibition [7] -0.64%

Cc1nc2ccc(NC(=O)c3ccc(S(=O)(=O)N4CCOCC4)cc3)cc2s1
inactive: growth inhibition [1] -2.22% | growth inhibition [2] -2.84% | viability increase [3] 0.28% | viability [4] 95.3% | viability [5] 93.8% | inhibition [6] 3.07% | RAM network inhibition [7] 4.83%

Cc1cccn2cc(-c3ccc(S(=O)(=O)N4CCOCC4)cc3)nc12
inactive: growth inhibition [1] -12.6% | growth inhibition [2] -19.7% | viability increase [3] -1.3% | viability [4] 83.5% | viability [5] 91% | inhibition [6] 1.75% | RAM network inhibition [7] 2.29%

CC1(C)CC(=O)C=C(NCCCNC2CCCCC2)C1
inactive: growth inhibition [1] -9.9% | growth inhibition [2] -7.88% | viability increase [3] -2.17% | viability [4] 96.5% | viability [5] 93% | inhibition [6] 0.125% | RAM network inhibition [7] 1.72%

O=S(=O)(NCCSc1nnc(-c2ccco2)n1-c1ccccc1)c1ccccc1
inactive: growth inhibition [1] -14.1% | growth inhibition [2] -19.2% | viability increase [3] -3.53% | viability [4] 83.9% | viability [5] 87.1% | inhibition [6] 1.52% | RAM network inhibition [7] 6.44%

Cc1cc(-c2nnc(-c3cc4ccccc4oc3=O)o2)c(C)n1-c1ccccc1
inactive: growth inhibition [1] -0.055% | growth inhibition [2] -2.88% | viability increase [3] -2.92% | viability [4] 79.7% | viability [5] 79.1% | inhibition [6] 3.04% | RAM network inhibition [7] 3.21%

Cc1c(NC(=O)NCCN2C(=O)C3C4C=CC(C4)C3C2=O)c(=O)n(-c2ccccc2)n1C (configuration not stated)
inactive: growth inhibition [1] -9.82% | growth inhibition [2] -8.71% | viability increase [3] 0.15% | viability [4] 98.2% | viability [5] 99.8% | inhibition [6] 1.09% | RAM network inhibition [7] 4.55%

O=S(=O)(c1cccs1)n1nnc2ccccc21
inactive: growth inhibition [1] -1.66% | growth inhibition [2] -8.55% | viability increase [3] -0.18% | viability [4] 103% | viability [5] 105% | inhibition [6] 1.33% | RAM network inhibition [7] 0.48%

C=CCn1c(C(C)NC(=O)C(C)(C)C)nc2ccccc21 (configuration not stated)
inactive: growth inhibition [1] -9.47% | growth inhibition [2] -11.3% | viability increase [3] 1.33% | viability [4] 94.8% | viability [5] 95.5% | inhibition [6] 1.41% | RAM network inhibition [7] 0.71%

Cc1cc(C)n(S(=O)(=O)c2cccc(Cl)c2Cl)n1
inactive: growth inhibition [1] -2.69% | growth inhibition [2] -0.205% | viability increase [3] -1.97% | viability [4] 96.8% | viability [5] 93.6% | inhibition [6] 0.73% | RAM network inhibition [7] 2.28%

Fc1ccc(Nc2nc(N3CCOCC3)c3ccccc3n2)cc1
inactive: growth inhibition [1] -3.31% | growth inhibition [2] -13.7% | viability increase [3] -3.18% | viability [4] 93.5% | viability [5] 93.4% | inhibition [6] 0.45% | RAM network inhibition [7] 2.64%

COc1ccc(N(CC(=O)NCc2ccco2)S(=O)(=O)c2c(C)nn(C)c2C)cc1
inactive: growth inhibition [1] -11% | growth inhibition [2] -12.6% | viability increase [3] -4.02% | viability [4] 89.8% | viability [5] 92.6% | inhibition [6] 0.185% | RAM network inhibition [7] 0.73%

Cc1nc2ccccc2c2oc(C(=O)N3CCc4ccccc43)cc12
inactive: growth inhibition [1] -11.5% | growth inhibition [2] -16.6% | viability increase [3] -0.71% | viability [4] 95.5% | viability [5] 89.1% | inhibition [6] 0.625% | RAM network inhibition [7] -0.73%

CCSc1nc2ccccc2n1S(=O)(=O)c1ccccc1
inactive: growth inhibition [1] -13.9% | growth inhibition [2] -20.8% | viability increase [3] -0.8% | viability [4] 101% | viability [5] 100% | inhibition [6] 0.395% | RAM network inhibition [7] 1.37%

CCOC(=O)c1ccc(NC(=O)CSc2nnc(Cn3c(=O)sc4ccccc43)n2C)cc1
inactive: growth inhibition [1] -8.11% | growth inhibition [2] 12% | viability increase [3] -2.6% | viability [4] 94.1% | viability [5] 88.5% | inhibition [6] 0.665% | RAM network inhibition [7] 3.59%

COc1ccc(S(=O)(=O)Cc2ccc(C(=O)N3CCN(C4CCCCC4)CC3)o2)cc1
inactive: growth inhibition [1] 8.67% | growth inhibition [2] 7.12% | viability increase [3] -2.58% | viability [4] 78.9% | viability [5] 90% | inhibition [6] 0.75% | RAM network inhibition [7] -1.9%

Cc1cccc(N2CCN(C(=O)C3CCN(c4nnc(-n5cccc5)s4)CC3)CC2C)c1 (configuration not stated)
inactive: growth inhibition [1] -6.52% | growth inhibition [2] -21.5% | viability increase [3] -1.6% | viability [4] 40.1% | viability [5] 45% | inhibition [6] 0.825% | RAM network inhibition [7] 2.84%

CC(NC(=O)Cn1cc2c(n1)CCCCC2)c1ccccc1 (configuration not stated)
inactive: growth inhibition [1] -0.875% | growth inhibition [2] 2.88% | viability increase [3] 3.53% | viability [4] 101% | viability [5] 100% | inhibition [6] -0.32% | RAM network inhibition [7] 0.87%

c1ccc(N2CCN(c3nnnn3-c3ccccc3)CC2)cc1
inactive: growth inhibition [1] -10.6% | growth inhibition [2] 3.73% | viability increase [3] -0.01% | viability [4] 76% | viability [5] 75.7% | inhibition [6] 1.12% | RAM network inhibition [7] 9%

CCCC(=O)Nc1nc2c(OC)ccc(OC)c2s1
inactive: growth inhibition [1] -7.39% | growth inhibition [2] -5.13% | viability increase [3] -3.01% | viability [4] 93.5% | viability [5] 90.3% | inhibition [6] 2.33% | RAM network inhibition [7] 3.64%

Cc1onc(-c2ccccc2Cl)c1C(=O)OCN1C(=O)c2ccccc2C1=O
inactive: growth inhibition [1] -16.8% | growth inhibition [2] -12.5% | viability increase [3] -2.89% | viability [4] 90% | viability [5] 99% | inhibition [6] 0.93% | RAM network inhibition [7] 5.34%

C(=C\c1ccccc1)/CSc1nnc(-c2cccnc2)o1
inactive: growth inhibition [1] 8.71% | growth inhibition [2] 32.7% | viability increase [3] 0.3% | viability [4] 99.9% | viability [5] 93.1% | inhibition [6] 0.04% | RAM network inhibition [7] 0.25%

Cc1nc2ccc3nc(NC(=O)C4COc5ccccc5O4)sc3c2s1 (configuration not stated)
inactive: growth inhibition [1] -10.6% | growth inhibition [2] 0.74% | viability increase [3] -4.93% | viability [4] 86.8% | viability [5] 80.6% | inhibition [6] 1.55% | RAM network inhibition [7] -0.06%

C=CCNc1ncnc2ccc(Br)cc12
inactive: growth inhibition [1] 2.36% | growth inhibition [2] 9.25% | viability increase [3] -5.67% | viability [4] 84.1% | viability [5] 75.8% | inhibition [6] 1.87% | RAM network inhibition [7] 4.09%

COc1ccc(CNC(=O)c2cc3c(C)nc4ccccc4c3o2)c(OC)c1
inactive: growth inhibition [1] -10.6% | growth inhibition [2] -12.2% | viability increase [3] -0.17% | viability [4] 74% | viability [5] 75.2% | inhibition [6] 1.66% | RAM network inhibition [7] 6.46%

COc1ccc(C2C(C(=O)c3ccco3)=C(O)C(=O)N2CCc2ccccc2)cc1OC (configuration not stated)
inactive: growth inhibition [1] -12.1% | growth inhibition [2] 7.54% | viability increase [3] -1.95% | viability [4] 101% | viability [5] 92.5% | inhibition [6] 5.36% | RAM network inhibition [7] 4.36%

Cc1cc(C)n(CC(O)Cn2c3ccccc3c3ccccc32)c(=O)n1 (configuration not stated)
inactive: growth inhibition [1] -7.41% | growth inhibition [2] -12.9% | viability increase [3] -2.44% | viability [4] 90% | viability [5] 91.5% | inhibition [6] 1.3% | RAM network inhibition [7] 5.3%

CCSc1sccc1C1C(C#N)=C(N)N(c2cccnc2)C2=C1C(=O)CC(C)(C)C2 (configuration not stated)
inactive: growth inhibition [1] -14.3% | growth inhibition [2] -6.69% | viability increase [3] -6.56% | viability [4] 92.1% | viability [5] 93.2% | inhibition [6] 0.9% | RAM network inhibition [7] 12.4%

CC(C)C(NC(=O)C12CC3CC(CC(C3)C1)C2)C(=O)NC1=NCCS1 (configuration not stated)
inactive: growth inhibition [1] -6.21% | growth inhibition [2] 7.3% | viability increase [3] -3.97% | viability [4] 88% | viability [5] 89.2% | inhibition [6] 2.41% | RAM network inhibition [7] 4.34%
